Results of several laboratories.
Compare with care: the assays were run in different laboratories.
BTK: Tyrosine-protein kinase BTK (BTK, Homo sapiens, UniProt Q06187)
COQ8A: Atypical kinase COQ8A, mitochondrial (COQ8A, Homo sapiens, UniProt Q8NI60)
AKT2: RAC-beta serine/threonine-protein kinase (AKT2, Homo sapiens, UniProt P31751)

Structure (SMILES)	target	test	setting	quantity	value
[2H]c1cc(C)c(NC(=O)c2cnc(Nc3cc(N4CC[C@H](O)C4)nc(C)n3)s2)c(Cl)c1	BTK	enzyme activity, inhibitor, mobility shift	1 nM	inhibition	72%
C#Cc1cnc(Nc2ccnc(CO)c2)nc1Nc1ccccc1S(C)(=O)=NC#N (stereo not drawn)	COQ8A	cell-free assay	1 µM	remaining signal	97%
Cc1cc(-c2ccnc3[nH]cc(F)c23)cc(F)c1[C@@]1(O)[C@H](C)CN(C(=O)CN)C[C@@H]1C	AKT2	enzyme activity, inhibitor	15 nM	remaining activity	94.5%
N#Cc1ccc(NC(=O)Nc2ccccc2)cc1	COQ8A	cell-free assay, competition with immobilised ligand	25 µM	remaining binding	96%
[2H]c1cc(C)c(NC(=O)c2cnc(Nc3cc(N4CCCCC4)nc(C)n3)s2)c(Cl)c1	BTK	enzyme activity, inhibitor, mobility shift	100 pM	inhibition	> 50%
COc1ccc2oc(-c3ccc4nc(N)oc4c3)c/c(=N\c3ccccc3NC(=O)CCN)c2c1	Casein kinase II subunit alpha (CSNK2A1, Homo sapiens, UniProt P68400)	binding	1 µM	remaining binding	106%
Cc1cc(O)c(-c2ccc([C@@H](C)CN(C)C)cc2)c2c1[nH]c(=O)c1sccc12	Ribosomal protein S6 kinase alpha-5, N-terminal kinase domain (RPS6KA5, Homo sapiens, UniProt O75582)	enzyme activity, inhibitor	0.1 µM	inhibition	3.82%
Cc1nc(Nc2ncc(C(=O)Nc3c(C)cccc3Cl)s2)cc(N2CC[C@@H](N)C2)n1	BTK	enzyme activity, inhibitor, mobility shift	1 nM	inhibition	71%
CN(C)CCOC(=O)COc1ccc(Cl)cc1	D(4) dopamine receptor (DRD4, Homo sapiens, UniProt P21917)	ligand displacement, radioligand	1 µM, cell membranes	inhibition	-12.4%
C#Cc1cc(-c2cc(Nc3nc(N[C@@H](C)c4ccc(F)cn4)ncc3Cl)n[nH]2)ccc1C=O	Mitogen-activated protein kinase kinase kinase 19 (MAP3K19, Homo sapiens, UniProt Q56UN5)	enzyme activity, inhibitor	0.2 µM	inhibition	3.1%
CCCCC(=O)Nc1ccc(-c2ccc3ncn(CCC)c(=O)c3c2)cn1	Mast/stem cell growth factor receptor Kit (KIT, Homo sapiens, UniProt P10721, V559D)	binding, competition with immobilised ligand	0.5 µM	remaining binding	99%
C1=C/COCc2cc(ccc2OCCN2CCCC2)Nc2nccc(n2)-c2cccc(c2)COC/1	Serine/threonine-protein kinase Nek11 (NEK11, Homo sapiens, UniProt Q8NG66)	binding	0.1 µM	remaining binding	95%
Cc1nc(Nc2ncc(C(=O)Nc3c(C)cccc3Cl)s2)cc(N2CC[C@H](O)C2)n1	BTK	enzyme activity, inhibitor, mobility shift	1 nM	inhibition	72%
Cc1cc(-c2ccnc3[nH]cc(F)c23)cc(F)c1[C@@]1(O)[C@H](C)CN(C2CCS(=O)(=O)CC2)C[C@@H]1C	AKT2	enzyme activity, inhibitor	0.1 µM	remaining activity	103%
C[C@H](NC(=O)C(=O)Nc1ccccc1C(C)(C)C)C(=O)N[C@@H](CC(=O)O)C(=O)COc1c(F)c(F)cc(F)c1F	Caspase-4 (Casp4, Mus musculus, UniProt P70343)	enzyme activity, inhibitor		kinact/KI	448000 M⁻¹ s⁻¹
